An excerpt weighted towards active compounds, which were near 1.8% of everything screened.
NPY Y2 blocker: NPY-Y2 (human) receptor antagonism; actives 0.99% (n = 140,000); P49146; NPY-Y2 expressing cells, antagonist mode; inhibition, % at 2.7 µM; AID 793; in the data active = inhibition above about 17%;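 also: 0% = vehicle with agonist challenge and 100% = reference antagonist with challenge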
NPY-Y2 PAM-ag: human NPY-Y2 potentiation or agonism, primary screen | activation, % at 3.6 µM | actives 0.45% (n = 220,000) | cells expressing NPY-Y2, potentiator/agonist read-out | P49146; in the data active = activation above about 27%;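 also: cells stimulated with NPY near EC25 plus isoproterenol at EC100; 0% = vehicle plus submaximal agonist and 100% = vehicle plus saturating agonist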
NPY-Y1 antag: NPY-Y1 (human) receptor antagonism; HEK293-CNG Y1 cells, membrane potential fluorescence; NPY at EC95, then isoproterenol; inhibition, % at 3.6 µM; AID 1040; actives 1% (n = 200,000);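 active = inhibition above the campaign mean inhibition of all tested compounds plus 3 SD, cut at about 20% in these data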;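 also: 0% = DMSO wells given NPY plus isoproterenol and 100% = isoproterenol alone without NPY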
Target sequence (P25929 whole entry, looked up): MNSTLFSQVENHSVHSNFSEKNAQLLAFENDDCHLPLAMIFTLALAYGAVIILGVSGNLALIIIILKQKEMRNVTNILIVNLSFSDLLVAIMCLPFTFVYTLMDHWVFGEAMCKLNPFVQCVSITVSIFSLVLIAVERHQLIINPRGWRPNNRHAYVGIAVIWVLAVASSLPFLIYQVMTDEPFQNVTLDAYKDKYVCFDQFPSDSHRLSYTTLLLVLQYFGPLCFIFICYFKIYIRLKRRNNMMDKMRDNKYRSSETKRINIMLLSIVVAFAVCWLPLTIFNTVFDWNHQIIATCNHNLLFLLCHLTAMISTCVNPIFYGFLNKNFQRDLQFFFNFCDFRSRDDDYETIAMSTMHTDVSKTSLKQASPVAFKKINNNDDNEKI
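Material: HEK293 cells with Y1 receptor plus CNG channel; times: compound incubation 1 h at room temperature, readout 45 min post-stimulation; signal: fluorescence, membrane potential probe; read-out basis: fluorescence ratio normalized to % inhibition between controls; benchmarks: full-block control isoproterenol-only wells, zero-block control NPY plus isoproterenol wells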
NPY1 pot ag: potentiates or activates human NPY-Y1 receptor; AID 1304; NPY-Y1 expressing cells, potentiator/agonist activation; actives 0.37% (n = 220,000); activation, % at 3.6 µM; P25929; in the data active = activation above about 33%, passing the limit was not always enough;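 also: cells stimulated with NPY at EC10 then isoproterenol at EC100; 0% = low agonist plus stimulus and 100% = saturating agonist plus stimulus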
NPY1 antag ctr: antagonizes human NPY-Y1, counter-screen to NPY-Y2 antagonists; shares compounds with NPY Y2 blocker; cell-based NPY-Y1 antagonism counterscreen; inhibition, % at 3.6 µM; actives 19% (n = 710); in the data active = inhibition above about 20%;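 also: cells challenged with NPY then isoproterenol with cAMP sensed through a CNG channel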
NPY-Y2 ant conf: human NPY-Y2 antagonism, confirmation. shares compounds with NPY Y2 blocker. HEK293 NPY-Y2 CNG channel, membrane potential fluorescence. inhibition, % at 2.8 µM. actives 32% (n = 710). AID 1257;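 active = mean inhibition of triplicate wells above the hit cutoff set in the primary screen, cut at about 17% in these data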;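 also: 0% = DMSO with NPY challenge and 100% = BIIE0246 high control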
An asterisk follows results filed as active.

For CN(C(=O)c1ccc2c(c1)OCO2)C1(C(=O)NC2CCCC2)CCCCC1 the results were NPY Y2 blocker 2, NPY-Y2 PAM-ag 4, NPY-Y1 antag 2 and NPY1 pot ag -15.
CC(C)CCn1c(-c2nonc2N)nc2ccccc21 was read as NPY Y2 blocker 18*, NPY-Y2 PAM-ag -32, NPY-Y1 antag 17, NPY1 pot ag -54, NPY1 antag ctr 12 and NPY-Y2 ant conf 13.
For CCN1C(=O)C(Cc2nc3ccccc3c(=O)n2-c2ccccc2)c2ccccc21 (configuration not stated) the results were NPY Y2 blocker 23*, NPY-Y2 PAM-ag -7, NPY-Y1 antag 11, NPY1 pot ag -19, NPY1 antag ctr 5 and NPY-Y2 ant conf 9.
c1ccc(N(c2ccccc2)c2nc(-n3ccnc3)nc(-n3ccnc3)n2)cc1 was read as NPY Y2 blocker 23*, NPY-Y2 PAM-ag 18, NPY-Y1 antag 3, NPY1 pot ag 36, NPY1 antag ctr 6 and NPY-Y2 ant conf 3.
For COc1cccc(-c2cc(C(=O)Nc3ccc([N+](=O)[O-])cn3)c3ccccc3n2)c1 the results were NPY Y2 blocker 26*, NPY-Y2 PAM-ag -5, NPY-Y1 antag 3, NPY1 pot ag -25, NPY1 antag ctr 37* and NPY-Y2 ant conf 52*.
Screening CC(=O)Nc1ccc(NS(=O)(=O)c2cc(Cl)ccc2Cl)cc1 returned NPY-Y2 PAM-ag -12 and NPY1 pot ag -10.
`O=C(NC1CCCCC1)C(c1ccco1)N(Cc1cccnc1)C(=O)C1COc2ccccc2O1` (configuration not stated) gave NPY Y2 blocker 19*, NPY-Y2 PAM-ag -5, NPY-Y1 antag 15, NPY1 pot ag -20, NPY1 antag ctr 4 and NPY-Y2 ant conf 6.
`COc1ccccc1N1CCN(C(c2ccc(C)cc2)c2nnnn2C(C)C)CC1` (configuration not stated) gave NPY Y2 blocker 15, NPY-Y2 PAM-ag -13, NPY-Y1 antag 14 and NPY1 pot ag 5.
`CCC(C)(C)n1nnnc1C(c1ccc(C)cc1)N(Cc1ccco1)Cc1cccs1` (configuration not stated) gave NPY Y2 blocker 22*, NPY-Y2 PAM-ag 1, NPY-Y1 antag 18, NPY1 pot ag -22, NPY1 antag ctr 10 and NPY-Y2 ant conf 10.
C/C(=C\c1ccccc1)C(=O)N1CCN(c2cccc(C(F)(F)F)c2)CC1 was read as NPY Y2 blocker 12, NPY-Y2 PAM-ag -22, NPY-Y1 antag 15 and NPY1 pot ag -5.
`COCCOC(=O)c1[nH]c2c(c1C)C(=O)CC(c1ccco1)C2` (configuration not stated) gave NPY Y2 blocker 32*, NPY-Y2 PAM-ag 9, NPY-Y1 antag 9, NPY1 pot ag 3, NPY1 antag ctr -3 and NPY-Y2 ant conf 5.
Screening COc1ccc2[nH]cc(CC(=O)O)c2c1 returned NPY Y2 blocker 1, NPY-Y2 PAM-ag 1, NPY-Y1 antag 2 and NPY1 pot ag -6.
Screening COCCn1c(-c2ccc(Cl)cc2)cnc1SCC(=O)NCc1cccs1 returned NPY Y2 blocker 18*, NPY-Y2 PAM-ag -18, NPY-Y1 antag 5, NPY1 pot ag -6, NPY1 antag ctr 14 and NPY-Y2 ant conf 10.
Screening Cc1nn(Cc2ccccc2Cl)c(C)c1C(=O)NC1=NCCS1 returned NPY Y2 blocker 0, NPY-Y2 PAM-ag -5, NPY-Y1 antag 6 and NPY1 pot ag -3.
O=C(CCSCCC(=O)Nc1c(F)c(F)c(F)c(F)c1F)Nc1c(F)c(F)c(F)c(F)c1F was read as NPY-Y2 PAM-ag -1, NPY-Y1 antag -2 and NPY1 pot ag -4.
O=C(Cc1ccccc1)Nc1scc(-c2ccccc2)c1C(=O)N1CCOCC1 was read as NPY Y2 blocker 3, NPY-Y2 PAM-ag -17, NPY-Y1 antag -1 and NPY1 pot ag 15.
Screening Cc1cc2nc(N3C(=O)CNC3=S)sc2cc1C returned NPY-Y2 PAM-ag -3, NPY-Y1 antag 2 and NPY1 pot ag -3.
`O=C(COC(=O)c1cc(-c2ccccc2)nc2ccccc12)Nc1ccc2c(c1)OCO2` gave NPY Y2 blocker 1, NPY-Y2 PAM-ag -11, NPY-Y1 antag 0 and NPY1 pot ag -4.
`O=S(=O)(Nc1nc2ccccc2nc1NCC1CCCO1)c1cccc(Cl)c1` (configuration not stated) gave NPY-Y2 PAM-ag -8 and NPY1 pot ag 11.
CC(C)C(OC(=O)CN1C(=O)COc2ccccc21)C(=O)NC1CCCC1 (configuration not stated) was read as NPY Y2 blocker 18*, NPY-Y2 PAM-ag -1, NPY-Y1 antag 17, NPY1 pot ag -5, NPY1 antag ctr 10 and NPY-Y2 ant conf 7.
For CC(=O)NC(=S)Nc1ccc2oc(=O)ccc2c1 the results were NPY-Y2 PAM-ag 9 and NPY1 pot ag 17.
CCCNC(=O)C12CCC(C)(c3nc4cc(C)c(C)cc4nc31)C2(C)C (configuration not stated) was read as NPY-Y2 PAM-ag -1, NPY-Y1 antag 0 and NPY1 pot ag 3.
COc1ccc(-c2cc(C(=O)Nc3c(Cl)cc(Cl)cc3Cl)c3ccccc3n2)cc1OC was read as NPY Y2 blocker 79*, NPY-Y2 PAM-ag -25, NPY-Y1 antag 10, NPY1 pot ag -20, NPY1 antag ctr 152* and NPY-Y2 ant conf 195*.
For Brc1ccc(CSc2nnc(-c3ccccn3)n2Cc2ccco2)cc1 the results were NPY Y2 blocker 24*, NPY-Y2 PAM-ag -6, NPY-Y1 antag 19, NPY1 pot ag -23, NPY1 antag ctr 20 and NPY-Y2 ant conf 26*.
For CCCNC(=O)CSc1nnc(C)s1 the results were NPY Y2 blocker 1, NPY-Y2 PAM-ag -4, NPY-Y1 antag 0 and NPY1 pot ag 2.
`CCN1CCC(CNCc2cn(-c3ccc(OC)cc3)nc2-c2ccccc2Cl)C1` (configuration not stated) gave NPY-Y2 PAM-ag -22, NPY-Y1 antag 16 and NPY1 pot ag -24.
Screening CC(C)(C)n1nnnc1C(c1cccnc1)N(Cc1ccccc1)Cc1ccco1 (configuration not stated) returned NPY Y2 blocker 18*, NPY-Y2 PAM-ag -4, NPY-Y1 antag 18, NPY1 pot ag -1, NPY1 antag ctr 6 and NPY-Y2 ant conf 2.
`COC(=O)c1ccc(C2C(Oc3ccccc3)C(=O)N2CCc2ccc(F)cc2)cc1` (configuration not stated) gave NPY Y2 blocker 24*, NPY-Y2 PAM-ag -20, NPY-Y1 antag 19, NPY1 pot ag 21, NPY1 antag ctr 30* and NPY-Y2 ant conf 14.
Screening CCn1cc(CN(C)S(=O)(=O)c2ccc3ccccc3c2)c(C)n1 returned NPY Y2 blocker 25*, NPY-Y2 PAM-ag 14, NPY-Y1 antag -1, NPY1 pot ag 1, NPY1 antag ctr 12 and NPY-Y2 ant conf 1.
For CCn1c(SCc2ccccc2Cl)nc2nc3c(cc2c1=O)CCCC3 the results were NPY Y2 blocker 18*, NPY-Y2 PAM-ag -2, NPY-Y1 antag 3, NPY1 pot ag -52, NPY1 antag ctr 9 and NPY-Y2 ant conf 14.
For Cc1cccc(COCC(CC(C)C)N2CCN(C(=O)c3ccc(C(C)(C)C)cc3)CCC2=O)c1 (configuration not stated) the results were NPY Y2 blocker 19*, NPY-Y2 PAM-ag -5, NPY-Y1 antag 10, NPY1 pot ag -40, NPY1 antag ctr 17 and NPY-Y2 ant conf 11.

Screening results: PubChem BioAssay, The Scripps Research Institute Molecular Screening Center
